Assay outcomes: PubChem BioAssay, several laboratories
Hep lipid drop: modulators of hepatic lipid droplet formation. AML12 mouse hepatocytes, oleate lipid droplets, BODIPY imaging. inhibition, % at 6.5 µM. 240,000 compounds, 0.4% hits. AID 1656;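 active = lipid droplet intensity inhibited by at least 50%, with more than 500 cells counted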
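Technique: fluorescence imaging, 20x objective, two fields per well / Assay system: AML12 hepatocytes (mouse) / Measure: % inhibition of lipid droplet signal / Doses: 6.5 µM single-point dosing / Incubation: overnight exposure / Reagent: 100 µM oleic acid challenge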
MEKK2 WT-MEK5: raises or lowers MEK5 binding to wildtype human MEKK2 PB1 domain | binding response (% of control), % at 10 µM | 290,000 compounds, 1.1% hits | Q9Y2U5 | bead flow cytometry, Alexa488-MEK5 binding to MEKK2 WT; actives lie on both sides | AID 1531; in the data active = binding response below about 67% or above about 130%
MEKK2mut PB1 HTS: signal of MEK5 binding to mutant human MEKK2 PB1 domain; AID 1530; bead flow cytometry, Alexa488-MEK5 binding to MEKK2 mutant; 290,000 compounds, 0.35% hits; percent response, % at 10 µM; in the data active = percent response above about 24%, passing the limit was not always enough
MEKK3 PB1 HTS: MEKK3-MEK5 PB1 interaction, increase or decrease | AID 1529 | Q99759 | binding response (% of control), % at 10 µM | 290,000 compounds, 1.4% hits | bead-based flow cytometry, Alexa488-MEK5 binding to MEKK3; actives lie on both sides; 0 = blocked by unlabeled MEK5, 100 = vehicle;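 active = binding response more than 3 SD above or below the average of its plate-row segment, actives on both sides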;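 also: Alexa488 bead fluorescence after subtracting the streptavidin-only scavenger bead signal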
Target sequence (Q99759 whole entry, looked up): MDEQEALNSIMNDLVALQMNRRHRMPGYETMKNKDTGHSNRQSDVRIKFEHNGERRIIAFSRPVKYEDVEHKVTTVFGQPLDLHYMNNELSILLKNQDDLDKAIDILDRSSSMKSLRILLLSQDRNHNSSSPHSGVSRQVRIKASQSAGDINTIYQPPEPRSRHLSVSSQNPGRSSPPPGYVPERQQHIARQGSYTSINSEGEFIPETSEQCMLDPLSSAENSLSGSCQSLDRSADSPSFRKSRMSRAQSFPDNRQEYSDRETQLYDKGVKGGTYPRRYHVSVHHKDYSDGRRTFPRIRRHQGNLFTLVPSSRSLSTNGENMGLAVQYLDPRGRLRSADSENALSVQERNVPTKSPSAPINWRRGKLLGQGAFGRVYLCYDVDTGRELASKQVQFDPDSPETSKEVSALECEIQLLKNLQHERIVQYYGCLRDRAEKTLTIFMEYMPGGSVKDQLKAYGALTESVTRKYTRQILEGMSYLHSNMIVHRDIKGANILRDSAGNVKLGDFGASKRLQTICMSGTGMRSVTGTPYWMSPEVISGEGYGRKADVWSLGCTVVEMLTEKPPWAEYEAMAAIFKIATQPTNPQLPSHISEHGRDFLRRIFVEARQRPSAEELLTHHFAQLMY
MEKK2wt confirm: raises or lowers MEK5 binding to wildtype human MEKK2, retest; binding response (% of control), % at 10 µM; bead flow cytometry, Alexa488-MEK5 binding to MEKK2 WT; actives lie on both sides; shares compounds with MEKK3 PB1 HTS; 5,900 compounds, 2.4% hits; in the data active = binding response below about 16% or above about 210%; inactive = in between
MEKK2mut-MEK5: signal of MEK5 binding to mutant human MEKK2, retest. shares compounds with MEKK3 PB1 HTS. bead flow cytometry, Alexa488-MEK5 binding to MEKK2 mutant. percent response, % at 10 µM. 5,900 compounds, 2% hits. AID 1893; in the data active = percent response mostly above about 71%, no sharp cut-off; inactive = mostly below about 38%;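 also: higher means compound restores mutant binding toward wildtype level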
MEKK3-MEK5 inh: confirmation of inhibitors of MEK5 binding to human MEKK3 | shares compounds with MEKK3 PB1 HTS | bead flow cytometry, Alexa488-MEK5 binding to MEKK3; hits give low values | binding response (% of control), % at 10 µM | 5,900 compounds, 1.8% hits | AID 1894;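 active = binding response below 72% of control, or above a set upper limit, though filed actives all read lower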;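 also: lower values mean stronger disruption of MEK5 binding to MEKK3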
Hits are given with their value; . = inactive; / = not tested or not shown; [ ] = dose if it differs, or a comment. In the library only some 2.6% were active in any assay of this set; here they are far more common.

SMILES	Hep lipid drop	MEKK2 WT-MEK5	MEKK2mut PB1 HTS	MEKK3 PB1 HTS	MEKK2wt confirm	MEKK2mut-MEK5	MEKK3-MEK5 inh
CCNC(=S)N/N=C/c1ccc(OCC(=O)Nc2ccc(OC)cc2)c(OC)c1	.	.	.	.	/	/	/
O=S(=O)(N/N=C\c1cn(-c2ccccc2)nc1-c1ccccc1)c1ccccc1	/	.	.	126.0	.	.	.
C/C(=N/NC(=O)c1sc(NS(=O)(=O)c2ccccc2)nc1C)c1ccc(F)cc1	.	.	.	153	.	.	.
COc1ccccc1C1C(C(C)=O)=C(O)C(=O)N1CCc1ccccc1 (stereo not drawn)	.	10.0[inhibitor]	.	42.0[inhibitor]	.	.	.
Cc1nc(N)sc1-c1csc(Nc2ncccn2)n1	.	.	.	35.0[inhibitor]	.	.	43.0
C=CCNC(=O)CN(c1ccc(OC)cc1OC)S(C)(=O)=O	.	.	.	127.0	.	.	.
CC(=O)N1CCN2C(=O)C1CCCC(=O)c1cc(C)ccc12 (stereo not drawn)	.	.	.	48[inhibitor]	.	.	.
O=C(NCCCO)C(=O)NCc1ccncc1	.	.	.	.	/	/	/
CCOc1ccccc1NC(=O)CSc1nc2nc(-c3cccs3)cc(C(F)(F)F)c2c(=O)[nH]1	.	59[inhibitor]	.	73[inhibitor]	.	.	.
Cc1cc(C)n2nc(SCC(=O)NC3CCCCC3C)nc2n1 (stereo not drawn)	.	.	.	.	/	/	/
COc1ccc(NC(=S)N2CCCC2)c(OC)c1	.	.	.	.	/	/	/
Cc1ccc(Cn2nc3c4cc(F)ccc4n(Cc4ccc(F)cc4)cc-3c2=O)cc1	.	.	.	.	/	/	/
O=C1COc2ccccc2N1Cc1c(F)cccc1Cl	.	.	.	.	/	/	/
CCOCC(=O)N1CCN(c2ccccc2OC)CC1	.	.	53	.	.	.	.
N#C/C(=C/c1ccc(N2CCCCCC2)o1)c1ccc(Cl)cc1	/	.	98	.	.	.	.
COc1ccccc1N1CCN(C(=O)CSc2ncnc3scc(-c4ccccc4)c23)CC1	.	.	.	148	.	.	.
COc1ccc(C(=O)NCc2ncccc2C)cc1OC1CCN(C(C)=O)CC1	.	.	.	.	/	/	/
COc1ccc(N2CCN(C(=O)COc3ccc(S(=O)(=O)N4CCOCC4)cc3C)CC2)cc1	.	.	.	.	/	/	/
S=C(NCCN1CCOCC1)N/N=C/c1c2ccccc2cc2ccccc12	.	-2.0[inhibitor]	.	1.0[inhibitor]	.	.	.
COc1ccccc1NCc1nnc(-c2ccccc2)o1	.	.	.	.	/	/	/
NC(=O)CSc1nnc(COc2ccccc2)n1Cc1ccco1	.	.	.	131.0	.	.	.
Cc1cc2nsnc2c(S(=O)(=O)N2CCN(C)CC2)c1C	.	.	.	.	/	/	/
O=C(NNC(=O)c1cccc(C(F)(F)F)c1)c1ccncc1	/	.	.	.	/	/	/
CCOC(=O)C1CCN(S(=O)(=O)c2ccc(OC)c(Cl)c2Cl)CC1	.	.	.	82.0[inhibitor]	.	.	.
CCCN(CCC)c1cc(Cl)nc(N)n1	.	.	.	.	/	/	/
SMILES	Hep lipid drop	MEKK2 WT-MEK5	MEKK2mut PB1 HTS	MEKK3 PB1 HTS	MEKK2wt confirm	MEKK2mut-MEK5	MEKK3-MEK5 inh
COc1ccc(CCNC(=O)CN2CCCc3ccccc32)cc1OC	/	.	.	.	/	/	/
Cc1ccc[n+](CC(=O)Nc2cc(C(F)(F)F)ccc2Cl)c1	.	.	.	.	/	/	/
CCc1ccc(OCC(=O)N/N=C(\C)c2ccc3c(c2)OCCO3)cc1	.	.	.	131.0	.	.	.
O=C(NCc1ccccc1)C1CCC(CNc2c(N3CCCCC3)c(=O)c2=O)CC1 (stereo not drawn)	.	.	.	70[inhibitor]	.	.	.
Cc1sc(N)nc1-c1ccc2c(c1)OCCO2	.	.	.	.	/	/	/
CCn1cc(CN2CCC(C(=O)Nc3cccc(-c4cccc(OC)c4)c3)CC2)cn1	.	.	.	.	/	/	/
COc1cc(OC)c2c(C)cc(=O)oc2c1C(CCN1CCOCC1)c1ccc(N(C)C)cc1 (stereo not drawn)	.	.	.	.	/	/	/
CCN1CCN(Cc2ccc(NC(=O)c3ccc(C)c(NC(=O)c4cccc(-c5cn[nH]c(=O)c5)c4)c3)cc2C(F)(F)F)CC1	/	169	29	.	.	.	.
Cc1ccc(N2C(=O)N(CC(=O)NCc3ccccc3Cl)C(=O)C2C)cc1 (stereo not drawn)	.	.	.	.	/	/	/
CC(C)COCC1CC2(CC(C)C(=O)CC2=O)C(=O)O1 (stereo not drawn)	/	.	.	123	.	.	.
N#CC1=C(N)Oc2n[nH]c(-c3cccs3)c2C1c1cccnc1 (stereo not drawn)	/	.	.	123	.	.	.
O=S(=O)(Nc1ccccc1C(F)(F)F)c1ccc(-c2ccccn2)s1	.	.	.	.	/	/	/
COCCNc1ccc([N+](=O)[O-])cc1C(=O)Nc1cccc(C)n1	.	.	.	.	/	/	/
C(=N/n1c2ccccc2c2ccccc21)/c1ccco1	.	.	.	.	/	/	/
Cc1cc(C(=O)Nc2ccc(Cl)cc2)on1	.	.	.	.	/	/	/
COc1cc(C#N)c(NC(=O)CN2CCN(CCO)CC2)cc1OC	.	.	.	47.0[inhibitor]	.	.	.
NC1=NN=C(c2ccc3c(c2)OCCO3)CS1	.	1.0[inhibitor]	.	1.0[inhibitor]	.	.	.
Cn1c(C(=O)N2CCN(C(=O)c3ccco3)CC2)cc2c(=O)n3ccccc3nc21	.	.	.	138	.	.	.
CCOc1ccc(NS(=O)(=O)c2ccc(OCC(=O)N3CCCC3)cc2)cc1	.	.	.	.	/	/	/
CCN1CCN(C(c2ccccc2)c2nnnn2Cc2ccccc2)CC1 (stereo not drawn)	.	139.0	.	144.0	.	.	.
O=C(O)C1C2C=CC(O2)C1C(=O)NCCC1=CCCCC1 (stereo not drawn)	.	1.0[inhibitor]	.	1.0[inhibitor]	.	.	.
OC(c1ccccc1)c1nccc2ccccc12 (stereo not drawn)	.	.	.	.	/	/	/
CCN1CCN(Cc2nnc(-c3ccccc3)o2)CC1	.	.	.	.	/	/	/
O=c1cc(CN2CCCCC2)nc(C2CC2)[nH]1	.	.	.	.	/	/	/
Cc1ccccc1C(C(=O)NCc1ccco1)N(CC1CCCO1)C(=O)Cn1nnc2ccccc21 (stereo not drawn)	/	.	.	.	/	/	/
CC(NCCC(c1ccccc1)c1ccccc1)c1ccccc1 (stereo not drawn)	.	145	.	.	.	.	.
Nc1ccc2nc(-c3ccc(-c4nc5ccc(N)cc5[nH]4)cc3)[nH]c2c1	.	65.0[inhibitor]	.	53.0[inhibitor]	.	.	71.0
